# mABHD4 FP = inhibitors of mouse ABHD4 | hit rate 0.54% among 370,000 | inhibition, % at 8.92 µM | AID 720543 | purified mABHD4, FP-Rh probe fluorescence polarization;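 active = inhibition exceeding the mean over every tested compound plus 3 SD, cut at about 30% in these data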;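 also: 0% = plate median of compound wells and 100% = S159A mutant with DMSO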
#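 system = mouse ABHD4 enzyme, wild type | medium = HEPES pH 7.0, NaCl, Pluronic buffer | also added = FP-Rh probe | incubation = Enzyme–compound pre-incubation 45 min, then probe 60 min, both 25 °C | technique = fluorescence polarization, excitation 525 nm, emission 598 nm, BODIPY TMR filters | controls = S159A mutant high control, sample median low control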
# PRMT1 FP inh = inhibitors of human PRMT1; Q99873; recombinant PRMT1, activity-based probe fluorescence polarization; inhibition, % at 2.79 µM; hit rate 1.3% among 370,000;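 active = inhibition above about 21% made by adding two undisclosed values, limit read from the data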
# HTRA1 inhibitor = inhibitors of human serine peptidase HTRA1; recombinant HTRA1, FP-rhodamine activity-based probe, fluorescence polarization; inhibition, % at 5.96 µM; AID 504803; Q92743; hit rate 0.5% among 340,000; in the data active = inhibition above about 36%;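 also: 0% = enzyme with DMSO and 100% = wells lacking enzyme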
# TCR-CD3 inh = blocks the human TCR-CD3 interaction; TAMRA-labeled TCR probe fluorescence, biochemical; inhibition, % at 9.4 µM; hit rate 0.37% among 360,000; in the data active = inhibition above about 19%;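 also: recombinant mutant TCR 2C K166C tagged with TAMRA read by polarization; 0% = receptor in buffer alone and 100% = receptor with positive control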
# SIAE primary = blocks human sialic acid acetylesterase. inhibition, % at 9.66 µM. SIAE FP-Rh probe binding, fluorescence polarization. hit rate 0.69% among 370,000. Q9HAT2;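 active = inhibition above a cutoff: mean of compounds within the control limits plus 3 SD of those, cut at about 17% in these data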;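 also: 0% = plate median of compound wells and 100% = probe without SIAE protein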
# Target sequence (Q9HAT2 whole entry, looked up): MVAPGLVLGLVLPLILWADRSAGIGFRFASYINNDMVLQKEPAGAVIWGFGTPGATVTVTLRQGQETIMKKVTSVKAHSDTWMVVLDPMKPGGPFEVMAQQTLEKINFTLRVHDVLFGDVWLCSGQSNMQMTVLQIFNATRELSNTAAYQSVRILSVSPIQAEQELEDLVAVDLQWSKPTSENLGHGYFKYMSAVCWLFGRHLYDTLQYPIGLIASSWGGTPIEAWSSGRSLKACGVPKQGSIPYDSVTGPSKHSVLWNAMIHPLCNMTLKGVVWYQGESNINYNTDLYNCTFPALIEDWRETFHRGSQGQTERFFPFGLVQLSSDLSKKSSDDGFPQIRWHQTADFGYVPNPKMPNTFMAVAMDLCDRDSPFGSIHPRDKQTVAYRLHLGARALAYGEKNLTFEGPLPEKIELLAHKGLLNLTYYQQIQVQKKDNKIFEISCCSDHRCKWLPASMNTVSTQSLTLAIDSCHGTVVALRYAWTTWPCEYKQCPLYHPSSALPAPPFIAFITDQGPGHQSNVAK
# SIAE confirm = confirmation of human SIAE inhibitors. hit rate 13% among 2,300. SIAE FP-Rh activity-based probe, fluorescence polarization. inhibition, % at 9.66 µM. shares compounds with SIAE primary. AID 1117263;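 active = mean inhibition of the replicates above the hit cutoff set in the primary screen, cut at about 17% in these data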;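 also: 0% = SIAE with DMSO and probe and 100% = probe without SIAE; inhibitors lower polarization as more probe stays unbound to SIAE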
# An asterisk follows results filed as active; x = no result given. Hits are enriched below; roughly 2.7% of the tested compounds scored in any of these assays.
SMILES,mABHD4 FP,PRMT1 FP inh,HTRA1 inhibitor,TCR-CD3 inh,SIAE primary,SIAE confirm
O=C(NCCCN1CCOCC1)c1sc2cc(Cl)ccc2c1Cl,0,-3,3,2,21*,2
CCOc1ccc(NC(=O)Nc2cc(-c3ccccc3)sc2C(=O)OC)cc1,3,-3,0,8,29*,-5
COc1cc(CN(C)C)cc(C=O)c1O,x,x,4,x,x,x
CN(c1ccc(NC(=O)CCc2c[nH]c3ccccc23)cc1)c1ccccn1,-1,0,x,-3,27*,22*
COc1ccccc1CN1CCNC(=O)C1CC(=O)NCCCn1cccn1 (stereo not given),4,-2,-5,4,40*,8
COc1ccc(Oc2cn[nH]c2-c2ccc(O)cc2O)cc1,-3,-6,6,4,19*,0
Cc1[nH]c2ccccc2c1/C=N/NC(=O)C1CC1(c1ccccc1)c1ccccc1 (stereo not given),-2,3,0,-6,27*,2
CN1CC=C(c2ccc(C(F)(F)F)cc2)N(c2ccc(Br)cc2)C1=O,-4,-3,x,x,-3,x
S=C(c1ccc(Cl)cc1)N1CCN(Cc2ccccc2)CC1,-2,1,2,0,6,x
c1ccc(-c2c[nH]c3[n+]2CCCCC3)cc1,0,-1,-5,4,19*,-1
COc1ccc2[nH]c(O)c(N=NC(=O)Cc3cccs3)c2c1,20,1,9,12,18*,11
C=CCOc1ccc(/C=C2/C(=O)ON=C2C)cc1OC,9,1,-3,2,8,x
CC(=O)Nc1ccc(N2C(C(C)=O)=NN(c3ccc(Cl)cc3)C2c2sccc2C)cc1 (stereo not given),-8,-2,-6,3,21*,5
CCOc1ccc(Oc2ccc(NC(=O)CSc3nncn3C)cc2)cc1,11,7,-8,1,19*,-3
CCc1nc(C)cn1S(=O)(=O)c1cc(C)c(OC)c(C)c1C,4,1,-1,5,37*,-2
Cn1c(=O)c2cc(NC(=S)NC3CC3)ccc2n1Cc1ccc(F)cc1,5,2,x,-1,18*,0
Nc1ccc(-c2nc3ccc(N)cc3[nH]2)cc1,15,1,10,-9,25*,8
CC1CN(S(=O)(=O)c2ccc(C(=O)NC3CCCCC3)cc2)CC(C)O1 (stereo not given),0,-5,-7,5,18*,1
COc1ccc2c(c1)[nH]c1c(N3CCSCC3)ncnc12,4,4,0,-5,0,x
c1ccc(-c2nnc3oc(-c4cccs4)nn23)cc1,-1,-3,0,1,-3,x
COc1ccc(COCC(O)CN2CCc3ccccc3C2)cc1OC (stereo not given),6,-2,0,5,20*,-2
CNc1cc(-c2ccc(CC#N)cc2)ncn1,5,-6,x,1,0,x
O=C(O)c1ccc(N=N/C(=N\Nc2ccc(C(=O)O)cc2)c2ccccc2)cc1,25,0,10,10,-10,x
C/C(=N\O)c1cc(Cl)cc(Cl)c1O,7,1,1,-4,25*,30*
C=CCn1c(Cc2cccs2)nnc1SCC(=O)Nc1cccc2ccccc12,-4,3,x,x,-3,x
SMILES,mABHD4 FP,PRMT1 FP inh,HTRA1 inhibitor,TCR-CD3 inh,SIAE primary,SIAE confirm
Cc1c(C(=O)N2CCCCC2)c(S(=O)(=O)N(C)Cc2ccccc2)c(C)n1C,3,-2,-2,-4,23*,-1
CC(Sc1nnc(NCc2ccccc2)s1)C(=O)Nc1ccc2c(c1)C(=O)c1ccccc1C2=O (stereo not given),22,17,-1,-7,18*,-28
C[C@H](CO)N1C[C@H](C)[C@@H](CN(C)S(=O)(=O)c2ccc(F)cc2)Oc2ccc(NC(=O)Nc3ccc4c(c3)OCO4)cc2C1=O,6,4,6,-1,22*,7
CC(C)(C)c1cc2nc3c(c(=O)n2[nH]1)CN(Cc1ccccc1)C3=O,23,-3,x,-1,1,x
CCOc1ccc(NC(=O)c2cc3ccccc3cc2O)cc1,16,0,4,-5,18*,-1
Cc1ccc(/C=C2\SC(=S)N(CCC(=O)NNC(=O)c3ccc(O)cc3)C2=O)cc1,-44,1,-116,0,-213,x
Cn1cc(C(=O)N2CCc3ccccc32)cn1,2,-1,7,-3,184*,1
O=C(NCC1CC1)c1ccc(-c2cn[nH]c2)c2ccoc12,1,0,x,-2,-2,x
Cc1cccc(C)c1N1CCN(C(=O)Nc2ccc3c(c2)OCCO3)CC1,0,-2,-13,-3,-1,x
CCN1CCN(S(=O)(=O)c2ccc(Cl)c(C(=O)Nc3ccccc3N3CCCCC3)c2)CC1,11,-1,-15,0,17*,-2
COC(=O)N(C)C[C@@H]1OCc2cn(nn2)CCCC(=O)N([C@@H](C)CO)C[C@H]1C,-3,3,3,4,-6,x
CCOc1ccc(NS(=O)(=O)c2ccc(NC(=O)[C@@H]3CCCC[C@@H]3C(=O)O)cc2)cc1,5,-1,2,2,7,x
COc1ccc(C(CC(=O)c2ccc(O)cc2)S(=O)(=O)c2ccc(C)cc2)cc1 (stereo not given),-17,2,-9,-3,-2,x
COc1ccc(-c2cc3ccccc3n2CC(O)CN2CCC(C)CC2)cc1 (stereo not given),11,-5,-9,1,-1,x
COc1ccc(NC(=S)c2ccc(N(C)C)cc2)cc1,3,-1,6,-3,7,x
O=C(CSc1nnc(SCc2ccccc2Cl)s1)N/N=C/c1c[nH]c2ccccc12,-5,-1,2,8,28*,9
Cc1ccc(S(=O)(=O)Nc2ccc3c(c2)nc(CCN2CCN(c4ccccn4)CC2)n3C)cc1,0,2,2,7,19*,-1
CC(C#N)(NC(=O)CN1CCN(S(=O)(=O)c2ccccc2C#N)CC1)C1CC1 (stereo not given),-1,-2,7,1,20*,-1
O=C(Cc1ccc(F)cc1)N1CCN(c2ccc([N+](=O)[O-])cc2)CC1,-2,-2,6,4,20*,5
O=C(NCc1ccccc1)C(c1cc2ccccc2o1)n1c(=O)c(-c2ccccc2)nc2ccccc21 (stereo not given),-3,-2,x,2,1,x
CCOc1ccc(C(=O)OC2CCCN(C)C2)cc1 (stereo not given),1,-2,-10,2,-5,x
CSCC[C@@H](CO)NC(=O)[C@H]1O[C@@H](n2ccc(=O)[nH]c2=O)[C@H](O)[C@@H]1O,6,3,x,0,3,x
O=C(NCc1ccco1)O[C@@H]1CC[C@@]23CCCN2C(=O)CCC[C@H]3C1,3,0,x,x,1,x
O=S(=O)(NCC1CCN(Cc2ccccc2)CC1)c1ccccc1C(F)(F)F,-2,1,9,-9,2,x
CCN(CC(=O)NCc1cccs1)C(=O)/C=C/c1cccc(Cl)c1Cl,-12,-1,-5,-7,3,x
C[C@@H]1CCCCO[C@@H](CN(C)Cc2ccc(C(F)(F)F)cc2)[C@@H](C)CN([C@H](C)CO)C(=O)c2cc(N(C)C)ccc2O1,13,2,4,0,22*,6
CCn1c2ccccc2c2cc(NC(=O)COC(=O)c3cc(F)ccc3F)ccc21,2,0,x,x,0,x

# Compound activity deposited in PubChem BioAssay by The Scripps Research Institute Molecular Screening Center.
